We go through eight molecules from ChEMBL document CHEMBL1143402 (PLoS Med, 2006).

The subject of data set [1] is Mycobacterium tuberculosis. Put plainly: Antimycobacterial activity against Mycobacterium tuberculosis Kurono infected po dosed immunocompromized BALB/c mouse assessed as reduction in viable lung bacterial count administered once daily. It is filed as functional, organism-based. In short, it runs like this:
(§1)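 From day 1, randomised by body weight (n = 5/group) and dosed orally once daily for 10 d, 10 to 0.313 mg/kg in 2-fold steps, in 5% gum arabic. Lung homogenates plated on 7H11 agar, colonies counted after 14 d; log10 CFU.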

The nature of data set [2]: Stability in rabbit liver microsomes. In kind it is ADME, Oryctolagus cuniculus, Microsome. In a few lines:
(§2)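 Liver microsomes (1 mg/ml protein) incubated with 100 µM drug, 2.5 mM NADPH and 2.5 mM NADH in 100 mM phosphate pH 7.4 with 1% DMSO. Run in duplicate, 2 h at 37 °C with shaking. Extracted with acetonitrile/ethyl acetate; analysed by HPLC and LC-ESI-MS/MS.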

Data set [3] can be described thus: Stability in mouse liver microsomes. It is filed as ADME, Microsome. In a few lines: as §2
The test system of data set [4] is Salmonella typhimurium. The data set can be described thus: Toxic mutagenic effect in Salmonella Typhimurium TA1537 in presence of rat liver microsomes after 48 hrs by bacterial reverse mutation test. In kind it is toxicity, organism-based. Conditions: salmonella enterica subsp. enterica serovar typhimurium.
Data set [5] is described as follows: Stability in dog liver microsomes. In kind it is ADME, Canis lupus familiaris, Microsome. In short, it runs like this: as §2
In data set [6] the test system is Mycobacterium tuberculosis. The data set can be described thus: Antimycobacterial activity against Mycobacterium tuberculosis Kurono infected po dosed BALB/c mouse assessed as reduction in viable lung bacterial count administered once daily. In kind it is functional, organism-based. In a few lines: as §1
The subject of data set [7] is Mycobacterium tuberculosis. Put plainly: Antimycobacterial activity against Mycobacterium tuberculosis H37Rv in human THP1 cells after 4 hrs. The conditions noted are these: THP-1. In kind it is functional, organism-based. In a few lines:
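PMA-differentiated human THP-1 macrophages infected 4 h with H37Rv, washed, then 20 µg/ml SM for 20 h to kill extracellular bacilli. Compound pulse for 4 h, washout, further 68-h culture. Lysis in 0.1% SDS, plating on 7H11 agar, colonies counted after 16 d at 37 °C; n = 3.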

For data set [8], the system named is Liver microsomes. Put plainly: Stability in human liver microsomes. It is filed as ADME, Microsome. In short, it runs like this: as §2
Data set [9] deals with Liver microsomes. Put plainly: Stability in rat liver microsomes. It is filed as ADME, Microsome. In short, it runs like this: as §2
Data set [10] is described as follows: Stability in monkey liver microsomes. The conditions noted are these: rhesus monkey. In kind it is ADME, Macaca mulatta, Microsome. In a few lines:
as §2

Data set [11] has as its system Salmonella typhimurium. Put plainly: Toxic mutagenic effect in Salmonella Typhimurium TA98 in presence of rat liver microsomes after 48 hrs by bacterial reverse mutation test. It is filed as toxicity, organism-based. Conditions: salmonella enterica subsp. enterica serovar typhimurium.
In data set [12] the test system is Salmonella typhimurium. Put plainly: Toxic mutagenic effect in Salmonella Typhimurium TA100 in presence of rat liver microsomes after 48 hrs by bacterial reverse mutation test. Conditions: salmonella enterica subsp. enterica serovar typhimurium. In kind it is toxicity, organism-based.
In data set [13] the test system is Salmonella typhimurium. The data set can be described thus: Toxic mutagenic effect in Salmonella Typhimurium TA1535 in presence of rat liver microsomes after 48 hrs by bacterial reverse mutation test. It is filed as toxicity, organism-based. The conditions noted are these: salmonella enterica subsp. enterica serovar typhimurium.
In another data set the target is T1, CYP1A1/CYP1A2 (Homo sapiens, UniProt P04798).
T1 sequence (P04798 whole entry): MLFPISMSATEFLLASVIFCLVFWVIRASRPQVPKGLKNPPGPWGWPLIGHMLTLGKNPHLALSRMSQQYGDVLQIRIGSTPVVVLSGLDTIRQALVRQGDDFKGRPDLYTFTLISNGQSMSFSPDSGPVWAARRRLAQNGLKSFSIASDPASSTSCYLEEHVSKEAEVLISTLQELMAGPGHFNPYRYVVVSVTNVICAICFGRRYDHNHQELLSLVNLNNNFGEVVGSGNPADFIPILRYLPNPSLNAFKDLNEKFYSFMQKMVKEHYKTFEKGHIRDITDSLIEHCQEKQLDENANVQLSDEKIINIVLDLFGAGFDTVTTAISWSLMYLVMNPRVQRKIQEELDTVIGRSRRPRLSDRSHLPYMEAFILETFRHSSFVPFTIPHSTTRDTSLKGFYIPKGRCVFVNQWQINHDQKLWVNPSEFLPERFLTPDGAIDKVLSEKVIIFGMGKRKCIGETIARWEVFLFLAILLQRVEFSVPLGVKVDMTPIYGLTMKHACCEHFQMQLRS
The data set can be described thus: Effect on CYP1A1/CYP1A2 in human liver assessed as 7-ethoxyresorufin O-deethylation at 100 uM relative to control. In kind it is ADME, tissue-based. The conditions noted are these: probe 7-ethoxyresorufin, read-out: Activity. In short, it runs like this: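 Human liver microsomes (0.1–0.5 mg protein) in 0.1 M phosphate pH 7.4 with 0.1 mM EDTA and NADPH-generating system. […] Metabolite formation by HPLC, in triplicate; mean expressed as % of control.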

Another data set has as its target CYP2E1 (Homo sapiens, UniProt P05181). Put plainly: Effect on CYP2E1 in human liver assessed as chlorzoxazone 6-hydroxylation at 100 uM relative to control. It is filed as ADME, tissue-based. Conditions: probe chlorzoxazone, read-out: Activity.
The target in a further data set is T2, CYP2A6 (Homo sapiens, UniProt P11509).
T2 sequence (P11509 whole entry): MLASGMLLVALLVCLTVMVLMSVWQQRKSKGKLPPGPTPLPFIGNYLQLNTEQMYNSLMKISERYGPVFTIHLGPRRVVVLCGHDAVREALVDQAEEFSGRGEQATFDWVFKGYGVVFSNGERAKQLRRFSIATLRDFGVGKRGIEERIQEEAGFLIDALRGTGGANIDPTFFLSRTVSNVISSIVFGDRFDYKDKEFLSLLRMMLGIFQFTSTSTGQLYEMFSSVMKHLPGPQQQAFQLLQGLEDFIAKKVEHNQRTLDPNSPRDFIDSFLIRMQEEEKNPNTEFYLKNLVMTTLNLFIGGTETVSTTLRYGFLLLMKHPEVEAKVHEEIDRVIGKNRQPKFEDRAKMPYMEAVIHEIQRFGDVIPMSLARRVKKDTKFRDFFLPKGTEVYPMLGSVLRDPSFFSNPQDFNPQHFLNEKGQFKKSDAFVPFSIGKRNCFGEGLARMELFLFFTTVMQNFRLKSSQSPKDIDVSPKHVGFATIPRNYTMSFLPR
The data set can be described thus: Effect on CYP2A6 in human liver assessed as coumarin 7-hydroxylation at 100 uM relative to control. It is filed as ADME, tissue-based. The conditions noted are these: probe coumarin, read-out: Activity.

The nature of data set [14]: AUC (0 to t) in human at 850 mg, po. It is filed as ADME, organism-based. Conditions: plasma.
Data set [15] is described as follows: Cmax in human at 850 mg, po. More on the design: dose 850 mg, route oral. Conditions: in vivo. It is filed as ADME, organism-based.
In data set [16] the test system is Mycobacterium tuberculosis. The data set can be described thus: Antimycobacterial activity against Mycobacterium tuberculosis Kurono infected ICR mouse assessed as reduction in viable lung bacterial count at 160 mg/kg, po administered once daily measured after 28 days. It is filed as functional. In short, it runs like this:
(§3)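 ICR mice infected via caudal vein with 8.6 × 10^4 CFU M. tuberculosis Kurono; after 28 d, stratified randomisation (n = 5/group), then oral dosing once daily for 28 d in 5% gum arabic, 2-fold dose series. Lungs homogenised in water, dilutions plated on 7H11 agar, colonies counted after 14 d at 37 °C; log10 CFU.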

Data set [17] has as its system Mycobacterium tuberculosis. Put plainly: Antimycobacterial activity against Mycobacterium tuberculosis Kurono infected ICR mouse assessed as reduction in viable lung bacterial count at 5 mg/kg, po administered once daily measured after 28 days. It is filed as functional. In a few lines: as §3
The nature of data set [18]: AUC (0 to t) in human at 300 mg, po. In kind it is ADME, organism-based. The conditions noted are these: plasma.
Data set [19] in a line: Plasma concentration in Mycobacterium bovis BCG infected tuberculosis mouse model at 5 mg/kg, po after 8 hrs. It is filed as ADME, organism-based. More on the design: dose 5 mg/kg, route oral. In short, it runs like this: (§4)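 The agent, dissolved or suspended in 5% gum arabic, was then given orally. At each time point, about 1 ml of blood was drawn from the abdominal post cava under ether into a heparinised syringe and centrifuged at 3,000 rpm, 5 °C. Plasma (0.1 ml) was mixed with 0.2 ml acetonitrile.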

Data set [20] in a line: Plasma concentration in Mycobacterium bovis BCG infected tuberculosis mouse model at 5 mg/kg, po after 1 hr. In kind it is ADME, organism-based. Also noted: dose 5 mg/kg, route oral. In short, it runs like this:
as §4

The nature of data set [21]: Plasma concentration in Mycobacterium bovis BCG infected tuberculosis mouse model at 5 mg/kg, po after 16 hrs. It is filed as ADME, organism-based. Also noted: dose 5 mg/kg, route oral. In short, it runs like this: as §4
Data set [22] can be described thus: Plasma concentration in Mycobacterium bovis BCG infected tuberculosis mouse model at 5 mg/kg, po after 2 hrs. In kind it is ADME, organism-based. Also noted: dose 5 mg/kg, route oral. In short, it runs like this: as §4
The subject of data set [23] is Mycobacterium tuberculosis. Put plainly: Antimycobacterial activity against Mycobacterium tuberculosis Kurono infected ICR mouse assessed as reduction in viable lung bacterial count at 3.5 mg/kg, po administered once daily measured after 28 days. In kind it is functional. In short, it runs like this: as §3
Data set [24] can be described thus: Plasma concentration in Mycobacterium bovis BCG infected tuberculosis mouse model at 5 mg/kg, po after 0.5 hrs. It is filed as ADME, organism-based. Also noted: dose 5 mg/kg, route oral. In short, it runs like this:
as §4

A short description of data set [25]: Plasma concentration in Mycobacterium bovis BCG infected tuberculosis mouse model at 5 mg/kg, po after 4 hrs. In kind it is ADME, organism-based. More on the design: dose 5 mg/kg, route oral. In short, it runs like this: as §4
For data set [26], the system named is Mycobacterium tuberculosis. Put plainly: Antimycobacterial activity against Mycobacterium tuberculosis Kurono infected ICR mouse assessed as reduction in viable lung bacterial count at 40 mg/kg, po administered once daily measured after 28 days. It is filed as functional. In short, it runs like this: as §3

Chain of CYP2E1 (P05181 whole entry): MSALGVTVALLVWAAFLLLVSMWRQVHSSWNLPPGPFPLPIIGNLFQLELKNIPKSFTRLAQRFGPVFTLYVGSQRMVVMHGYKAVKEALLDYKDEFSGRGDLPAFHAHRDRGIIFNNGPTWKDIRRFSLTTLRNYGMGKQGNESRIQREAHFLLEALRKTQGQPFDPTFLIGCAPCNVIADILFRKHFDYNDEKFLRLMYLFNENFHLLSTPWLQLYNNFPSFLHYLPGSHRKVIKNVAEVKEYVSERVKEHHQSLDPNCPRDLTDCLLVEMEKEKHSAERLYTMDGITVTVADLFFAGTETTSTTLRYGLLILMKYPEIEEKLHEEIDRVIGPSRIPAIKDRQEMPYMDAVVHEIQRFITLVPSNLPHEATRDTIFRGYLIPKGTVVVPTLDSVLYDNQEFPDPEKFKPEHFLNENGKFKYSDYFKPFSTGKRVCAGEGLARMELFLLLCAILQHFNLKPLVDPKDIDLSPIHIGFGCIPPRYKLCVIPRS

`C[C@]1(COc2ccc(N3CCC(Oc4ccc(OC(F)(F)F)cc4)CC3)cc2)Cn2cc([N+](=O)[O-])nc2O1`: the Activity result in [1] is “Dose-dependent effect”; in data set [2], “Stable”; in [3], “Stable”; in the data set with Salmonella typhimurium [4], “Non-toxic”; in [5], “Stable”; in data set [6], “Dose-dependent effect”. For the same molecule, the Activity entry was “Dose-dependent effect” in data set [7]; “Stable” in the data set with Liver microsomes [8]; “Stable” in the data set with Liver microsomes [9]; “Stable” in data set [10]; “Non-toxic” in the data set with Salmonella typhimurium [11]; “Non-toxic” in the data set with Salmonella typhimurium [12]. The Activity result with Salmonella typhimurium [13] is “Non-toxic”.

Consider `O=c1cc(-c2ccccc2)oc2c1ccc1ccccc12` [ALPHA-NAPHTHOFLAVONE], for which the activity at 100 µM at CYP1A1/CYP1A2 was 3.8%.

As to `CCN(CC)C(=S)S` [DITIOCARB], the results for the activity at 100 µM on CYP2E1 and at CYP2A6 were 55% and 38.2%, respectively.

As to `CC[C@@H](CO)NCCN[C@@H](CC)CO` [ETHAMBUTOL], the AUC(0-t) in data set [14] turned out to be 13000 ng·h/mL. For the same molecule, in [15], the peak level (Cmax) was 3700 ng/mL. In addition, in data set [16], the Activity worked out at 95%.

With `NNC(=O)c1ccncc1` [ISONIAZID], in [17], the Activity was found to be 95%. Besides, in data set [18], the area under the curve AUC(0-t) was determined as 22900 ng·h/mL.

`NC(=O)c1cnccn1` [PYRAZINAMIDE]: the Activity in data set [16] is recorded as 95%.

`CO[C@H]1/C=C/O[C@@]2(C)Oc3c(C)c(O)c4c(O)c(c(/C=N/N5CCN(C)CC5)c(O)c4c3C2=O)NC(=O)/C(C)=C\C=C\[C@H](C)[C@H](O)[C@@H](C)[C@@H](O)[C@@H](C)[C@H](OC(C)=O)[C@@H]1C` [RIFAMPIN] showed a concentration at 8 h in [19] of 3180 ng/mL. For the same molecule, the concentration at 1 h in data set [20] came to 4490 ng/mL. This molecule yielded a concentration at 16 h in [21] of 660 ng/mL. In addition, the concentration at 2 h in data set [22] turned out to be 4520 ng/mL. The Activity in [23] is on record as 95%. This molecule also displayed a concentration at 0.5 h in data set [24] of 3330 ng/mL. The concentration at 4 h in data set [25] was 3820 ng/mL.

For the molecule `CN[C@@H]1[C@H](O[C@H]2[C@H](O[C@H]3[C@H](O)[C@@H](O)[C@H](N=C(N)N)[C@@H](O)[C@@H]3N=C(N)N)O[C@@H](C)[C@]2(O)C=O)O[C@@H](CO)[C@H](O)[C@H]1O` [STREPTOMYCIN], the Activity in [26] is on record as 95%.
